ChEMBL document CHEMBL4610003 (Bioorg Med Chem, 2020)
Converted amounts (≈) assume the structure as drawn.

How the values were obtained:
[1] = Clearance in CD-1 mouse at 2 to 3 mg/kg, iv administered as single bolus dose; type: ADME, organism-based; settings: in vivo
Method in brief: (§1)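 Male CD-1 mice received a single intravenous bolus at 2–3 mg/kg. Reported values are IV clearance and the apparent volume of distribution during the terminal phase, in L/kg.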

[2] = Intrinsic clearance in mouse liver microsomes assessed per mg protein; type: ADME, Microsome; settings: read-out: CLH
Method in brief: (§2)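 Clearance of compound by human or mouse liver microsomes, expressed as µL/min/mg protein.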

[3] = tested on: Mycobacterium tuberculosis; assay: Antimycobacterial activity against Mycobacterium tuberculosis H37Rv assessed as bacterial growth inhibition incubated for 10 days under anerobic condition followed by incubation under ambient gaseous condition for […] by low oxygen recovery assay; type: functional
Method in brief: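 Read-out is MIC90, the lowest concentration giving 90% growth inhibition of M.tb H37Rv, in µg/mL. Bacteria were held under non-replicating, low-oxygen conditions (LORA).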

[4] = Intrinsic clearance in human liver microsomes assessed per mg protein; type: ADME, Microsome; settings: read-out: CLH; method in brief: as §2
[5] = AUC (0 to infinity) in CD-1 mouse at 10 mg/kg, po via gavage administered as single dose; type: ADME, organism-based; parameters: dose 10 mg/kg, route oral, time infinity; settings: in vivo
Method in brief: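 Male CD-1 mice given a single 10 mg/kg dose by oral gavage. Exposure is reported as area under the curve from 0 to infinity in µg*h/mL.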

[6] = Oral bioavailability in CD-1 mouse at 10 mg/kg administered via gavage as single dose; type: ADME, organism-based; settings: in vivo
[7] = Apparent volume of distribution during terminal phase in CD-1 mouse at 2 to 3 mg/kg, iv administered as single bolus dose; type: ADME, organism-based; settings: in vivo; method in brief: as §1
[8] = tested on: Mycobacterium tuberculosis; assay: Antimycobacterial activity against Mycobacterium tuberculosis H37Rv assessed as bacterial growth inhibition under replicating, aerobic condition by microplate Alamar blue assay; type: functional
Method in brief: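 Read-out is MIC90, the lowest concentration giving 90% growth inhibition of M.tb H37Rv, in µg/mL. Bacteria were grown under aerobic, replicating conditions (MABA).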

[9] = tested on: Vero; assay: Cytotoxicity against African green monkey Vero cells assessed as reduction in cell viability incubated for 72 hrs by […] assay; type: cell-based; settings: Chlorocebus sabaeus
[10] = target: Voltage-gated inwardly rectifying potassium channel KCNH2 (Homo sapiens, UniProt Q12809); assay: Inhibition of human ERG
Voltage-gated inwardly rectifying potassium channel KCNH2, sequence (Q12809 whole entry): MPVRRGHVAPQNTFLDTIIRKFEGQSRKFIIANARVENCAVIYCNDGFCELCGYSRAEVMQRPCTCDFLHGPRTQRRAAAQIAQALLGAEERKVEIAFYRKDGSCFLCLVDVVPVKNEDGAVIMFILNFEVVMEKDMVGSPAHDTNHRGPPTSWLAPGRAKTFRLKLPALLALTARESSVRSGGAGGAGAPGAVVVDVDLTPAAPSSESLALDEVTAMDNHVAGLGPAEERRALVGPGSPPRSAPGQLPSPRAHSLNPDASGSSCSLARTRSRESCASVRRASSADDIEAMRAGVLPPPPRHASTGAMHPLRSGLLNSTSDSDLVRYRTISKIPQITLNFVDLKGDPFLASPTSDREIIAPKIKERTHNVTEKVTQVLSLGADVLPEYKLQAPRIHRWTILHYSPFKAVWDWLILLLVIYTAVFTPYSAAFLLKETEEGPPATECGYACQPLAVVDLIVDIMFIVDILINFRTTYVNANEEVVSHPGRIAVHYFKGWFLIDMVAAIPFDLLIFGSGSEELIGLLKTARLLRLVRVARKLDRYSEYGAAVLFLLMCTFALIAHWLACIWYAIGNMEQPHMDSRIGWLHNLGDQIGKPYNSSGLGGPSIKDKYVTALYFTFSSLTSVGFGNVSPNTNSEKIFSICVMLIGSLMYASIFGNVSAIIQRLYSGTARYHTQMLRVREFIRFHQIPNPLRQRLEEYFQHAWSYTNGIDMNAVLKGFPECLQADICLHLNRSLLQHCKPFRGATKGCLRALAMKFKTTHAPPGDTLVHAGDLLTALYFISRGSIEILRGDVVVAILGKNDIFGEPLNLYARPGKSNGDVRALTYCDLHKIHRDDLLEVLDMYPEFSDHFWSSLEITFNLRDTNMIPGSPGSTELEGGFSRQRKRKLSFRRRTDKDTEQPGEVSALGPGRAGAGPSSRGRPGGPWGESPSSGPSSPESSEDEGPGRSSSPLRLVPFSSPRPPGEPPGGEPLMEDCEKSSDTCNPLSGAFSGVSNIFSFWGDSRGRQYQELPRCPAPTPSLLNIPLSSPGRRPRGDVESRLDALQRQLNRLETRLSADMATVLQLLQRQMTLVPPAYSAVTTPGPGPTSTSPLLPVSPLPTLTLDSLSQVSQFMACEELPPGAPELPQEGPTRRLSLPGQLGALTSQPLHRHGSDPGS

SMILES	clearance [1] [mL/min/kg]	microsomal CLint [2] [µL/min/mg]	MIC90 [3] [µg/mL]	microsomal CLint [4] [µL/min/mg]	AUC(0-inf) [5] [ng·h/mL]	bioavailability [6] [%]	Vz/F [7] [L/kg]	MIC90 [8] [µg/mL]	IC50 [9] [µg/mL]	IC50 [10] [µM]
COc1cc([C@](O)(CCN(C)C)[C@@H](c2cc3cc(Br)ccc3nc2OC)c2ccnc(OC)c2OC)cc(OC2CCC2)n1 (racemic)	11	4.6	0.01 (≈ 0.015 µM)	2.5	8400	56	33	< 0.004	> 10	> 10
COc1cc([C@](O)(CCN(C)C)[C@@H](c2cc3cc(C#N)ccc3nc2OC)c2ccnc(OC)c2OC)cc(OC(F)F)n1 (racemic)	24	11	0.04 (≈ 0.0656 µM)	2.5	3000	43	40	< 0.02	> 10	7
COc1cc([C@](O)(CCN(C)C)[C@@H](c2cc3cc(Br)ccc3nc2OC)c2cccc(OC)c2F)cc(OC(C)C)n1 (racemic)	8.9	6	0.03 (≈ 0.0467 µM)	3.4	9000	43	34	< 0.02	> 10	> 30
COc1cc([C@](O)(CCN(C)C)[C@H](c2cccc(C)c2)c2cc3cc(Br)ccc3nc2OC)cc(OC(C)C)n1 (racemic)			0.01 (≈ 0.0164 µM)					0.01 (≈ 0.0164 µM)		> 10
CCOc1cc([C@](O)(CCN(C)C)[C@@H](c2cc3cc(Br)ccc3nc2OC)c2ccnc(OC)c2OC)cc(OC(C)C)n1 (racemic)	3.1	1.6	< 0.02	1.8	32000	58	9.1	< 0.02	> 10	
CCSc1cc([C@](O)(CCN(C)C)[C@@H](c2cc3cc(C#N)ccc3nc2OC)c2ccnc(OC)c2OC)cc(SCC)n1 (racemic)			0.03 (≈ 0.0473 µM)					0.06 (≈ 0.0947 µM)		1.5
COc1cc([C@](O)(CCN(C)C)[C@@H](c2cc3cc(Br)ccc3nc2OC)c2ccnc(OC)c2OC)cc(OC(F)F)n1 (racemic)	8.7	4.9	< 0.004	2.1	9800	50	27	< 0.004	> 10	> 10
CCOc1cc([C@](O)(CCN(C)C)[C@H](c2cccc(C)c2)c2cc3cc(Br)ccc3nc2OC)cc(OC)n1 (racemic)	12	7.8	< 0.02	4.4	9400	65	45	< 0.02	> 10	> 10
COc1cc([C@](O)(CCN(C)C)[C@@H](c2cc3cc(C#N)ccc3nc2OC)c2cccc(C)c2F)cc(OC(F)F)n1 (racemic)	13	5.9	0.03 (≈ 0.0517 µM)	0.6	8600	66	38	0.01 (≈ 0.0172 µM)	> 10	> 30
COc1cc([C@](O)(CCN(C)C)[C@@H](c2cc3cc(Br)ccc3nc2OC)c2cccc(OC)c2F)cc(OC(F)F)n1 (racemic)	9.7	6.4	< 0.02	0.1	14400	83	18	0.04 (≈ 0.0615 µM)	> 10	> 30
COc1cc([C@](O)(CCN(C)C)[C@@H](c2cc3cc(Br)ccc3nc2OC)c2ccnc(OC)c2OC)cc(OC(C)C)n1 (racemic)	6.8	6.7	< 0.01	6.4	5600	22	19	< 0.01	> 10	17
COc1cc([C@](O)(CCN(C)C)[C@@H](c2cc3cc(Br)ccc3nc2OC)c2ccnc(OC)c2OC)cc(N(C)C)n1 (racemic)			0.02 (≈ 0.0312 µM)					0.45 (≈ 0.702 µM)		
CCOc1cc([C@](O)(CCN(C)C)[C@@H](c2cc3cc(Br)ccc3nc2OC)c2cccc(OC)c2F)cc(OC)n1 (racemic)	19	14	< 0.01	4.1	4000	46	51	< 0.01	> 10	> 30
CCSc1cc([C@](O)(CCN(C)C)[C@@H](c2cc3cc(Br)ccc3nc2OC)c2ccnc(OC)c2OC)cc(N(C)C)n1 (racemic)			0.57 (≈ 0.85 µM)					0.04 (≈ 0.0596 µM)		> 10
CCCOc1cc([C@](O)(CCN(C)C)[C@H](c2cccc(C)c2)c2cc3cc(Br)ccc3nc2OC)cc(OC)n1 (racemic)			0.02 (≈ 0.0329 µM)					0.01 (≈ 0.0164 µM)		> 10
CCCOc1cc([C@](O)(CCN(C)C)[C@@H](c2cc3cc(Br)ccc3nc2OC)c2ccnc(OC)c2OC)cc(OC)n1 (racemic)	6.9	6.5	0.06 (≈ 0.0915 µM)	8.2	10900	50	44	0.01 (≈ 0.0153 µM)	> 10	
COc1cc([C@](O)(CCN(C)C)[C@@H](c2cc3cc(C#N)ccc3nc2OC)c2cccc(OC)c2F)cc(OC(F)F)n1 (racemic)			< 0.02					< 0.02		
COc1cc([C@](O)(CCN(C)C)[C@@H](c2cc3cc(Br)ccc3nc2OC)c2cccc(OC)c2F)cc(S(C)(=O)=O)n1 (racemic)			0.73 (≈ 1.1 µM)					0.46 (≈ 0.694 µM)		1.8
CCOc1cc([C@](O)(CCN(C)C)[C@@H](c2cc3cc(Br)ccc3nc2OC)c2ccnc(OC)c2OC)cc(OC)n1 (racemic)	9.5	7.6	< 0.02	3.8	12700	70	28	< 0.02	> 10	3.3
CCSc1cc([C@](O)(CCN(C)C)[C@@H](c2cc3cc(Br)ccc3nc2OC)c2ccnc(OC)c2OC)cc(SCC)n1 (racemic)			0.21 (≈ 0.305 µM)					0.04 (≈ 0.0582 µM)		9.2
CCSc1cc([C@](O)(CCN(C)C)[C@@H](c2cc3cc(C#N)ccc3nc2OC)c2cccc3c2OCO3)cc(SCC)n1 (racemic)			0.05 (≈ 0.0811 µM)					< 0.02		> 10
CCS(=O)(=O)c1cc([C@](O)(CCN(C)C)[C@@H](c2cc3cc(C#N)ccc3nc2OC)c2ccnc(OC)c2OC)cc(S(=O)(=O)CC)n1 (racemic)			5 (≈ 7.17 µM)					4.4 (≈ 6.31 µM)		
